In ChEMBL document CHEMBL1165943, “Design and synthesis of new anticancer pyrimidines with multiple-kinase inhibitory effect” (Bioorg Med Chem, 2010):

Assays:
HOP-92 [1] = assay: Cytotoxicity against human HOP92 cells assessed as cell growth at 0.001 uM after 48 hrs by sulforhodamine B assay; assay type: functional; details: HOP-92, 48 h, read-out: Activity
HOP-92 [2] = assay: Cytotoxicity against human HOP92 cells assessed as cell growth at 1 uM after 48 hrs by sulforhodamine B assay; assay type: functional; details: HOP-92, 48 h, read-out: Activity
NCI-H226 [3] = assay: Cytotoxicity against human NCI-H226 cells assessed as cell growth at 0.01 uM after 48 hrs by sulforhodamine B assay; assay type: functional; details: NCI-H226, 48 h, read-out: Activity
MCF7 [4] = assay: Cytotoxicity against human MCF7 cells assessed as cell growth at 100 nM after 48 hrs by sulforhodamine B assay; assay type: functional; details: MCF7, 48 h, read-out: Activity
HCC 2998 [5] = assay: Cytotoxicity against human HCC2998 cells assessed as cell growth at 100 nM after 48 hrs by sulforhodamine B assay; assay type: functional; details: HCC 2998, 48 h, read-out: Activity
SK-MEL-28 [6] = assay: Growth inhibition of human SK-MEL-28 cells after 48 hrs by sulforhodamine B assay; assay type: functional; details: SK-MEL-28, 48 h
Method in brief: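 Adherent SK-MEL-28 cells, plated in RPMI 1640 with 5% FBS and 2 mM L-glutamine, get five 10-fold or ½log drug dilutions for 48 h at 37 °C. Cells are fixed with cold TCA (final 10%) for 60 min at 4 °C, stained with 0.4% SRB, solubilized in 10 mM Tris and read at 515 nm. IC50 is solved from [(Ti−Tz)/(C−Tz)]×100 = 50.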

SR [7] = assay: Cytotoxicity against human SR cells assessed as cell growth at 10 uM after 48 hrs by sulforhodamine B assay; assay type: functional; details: read-out: Activity
CCRF-CEM = assay: Cytotoxicity against human CCRF-CEM cells assessed as cell growth at 10 uM after 48 hrs by sulforhodamine B assay; assay type: functional; details: read-out: Activity
MCF7 [8] = assay: Growth inhibition of human MCF7 cells after 48 hrs by sulforhodamine B assay; assay type: functional; details: MCF7, 48 h
Method in brief: (§1)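 Cells grown in RPMI 1640 with 5% FBS and 2 mM L-glutamine, seeded at 5,000–40,000 cells/well according to doubling time. After 24 h, time-zero plates are TCA-fixed. Five concentrations (10-fold or ½log dilutions, DMSO stocks) are applied for 48 h at 37 °C, 5% CO₂. Cells are TCA-fixed, SRB-stained and read at 515 nm. IC₅₀ is taken from [(Ti−Tz)/(C−Tz)]×100 = 50.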

[9] = Cytotoxicity against human RPMI8266 cells assessed as cell growth at 0.001 uM after 48 hrs by sulforhodamine B assay; assay type: functional; details: read-out: Activity
[10] = Cytotoxicity against human RPMI8266 cells assessed as cell growth at 0.01 uM after 48 hrs by sulforhodamine B assay; assay type: functional; details: read-out: Activity
SR [11] = assay: Cytotoxicity against human SR cells assessed as cell growth at 0.01 uM after 48 hrs by sulforhodamine B assay; assay type: functional; details: read-out: Activity
MCF7 [12] = assay: Cytotoxicity against human MCF7 cells assessed as cell growth at 0.01 uM after 48 hrs by sulforhodamine B assay; assay type: functional; details: MCF7, 48 h, read-out: Activity
SK-MEL-28 [13] = assay: Cytotoxicity against human SK-MEL-28 cells assessed as cell growth at 0.01 uM after 48 hrs by sulforhodamine B assay; assay type: functional; details: SK-MEL-28, 48 h, read-out: Activity
SR [14] = assay: Cytotoxicity against human SR cells assessed as cell growth at 1 uM after 48 hrs by sulforhodamine B assay; assay type: functional; details: read-out: Activity
HCC 2998 [15] = assay: Growth inhibition of human HCC2998 cells after 48 hrs by sulforhodamine B assay; assay type: functional; details: HCC 2998, 48 h; method in brief: as §1
SK-MEL-28 [16] = assay: Cytotoxicity against human SK-MEL-28 cells assessed as cell growth at 0.001 uM after 48 hrs by sulforhodamine B assay; assay type: functional; details: SK-MEL-28, 48 h, read-out: Activity
NCI-H226 [17] = assay: Cytotoxicity against human NCI-H226 cells assessed as cell growth at 0.001 uM after 48 hrs by sulforhodamine B assay; assay type: functional; details: NCI-H226, 48 h, read-out: Activity
MCF7 [18] = assay: Cytotoxicity against human MCF7 cells assessed as cell growth at 0.001 uM after 48 hrs by sulforhodamine B assay; assay type: functional; details: MCF7, 48 h, read-out: Activity
[19] = biological target: Receptor-type tyrosine-protein kinase FLT3 (Homo sapiens) (UniProt P36888); assay: Inhibition of FLT3 at 10 uM by HotSpot assay
[20] = biological target: Tyrosine-protein kinase ABL1 (Homo sapiens) (UniProt P00519); assay: Inhibition of ABL1 at 10 uM by HotSpot assay
[21] = biological target: Dual specificity mitogen-activated protein kinase kinase 1 (Homo sapiens) (UniProt Q02750); assay: Inhibition of MEK1 at 10 uM by HotSpot assay
[22] = biological target: Vascular endothelial growth factor receptor 2 (Homo sapiens) (UniProt P35968); assay: Inhibition of KDR at 10 uM by HotSpot assay
[23] = biological target: RAF proto-oncogene serine/threonine-protein kinase (Homo sapiens) (UniProt P04049); assay: Inhibition of RAF1 at 10 uM by HotSpot assay
[24] = biological target: Calcium/calmodulin-dependent protein kinase type II subunit beta (Homo sapiens) (UniProt Q13554); assay: Inhibition of CAMK2B at 10 uM by HotSpot assay
[25] = biological target: Serine/threonine-protein kinase B-raf (Homo sapiens) (UniProt P15056); assay: Inhibition of B-Raf at 10 uM by HotSpot assay
[26] = biological target: Insulin receptor (Homo sapiens) (UniProt P06213); assay: Inhibition of IR at 10 uM by HotSpot assay
[27] = biological target: Tyrosine-protein kinase JAK3 (Homo sapiens) (UniProt P52333); assay: Inhibition of JAK3 at 10 uM by HotSpot assay
[28] = biological target: Serine/threonine-protein kinase PLK1 (Homo sapiens) (UniProt P53350); assay: Inhibition of PLK1 at 10 uM by HotSpot assay
[29] = biological target: Tyrosine-protein kinase SYK (Homo sapiens) (UniProt P43405); assay: Inhibition of SYK at 10 uM by HotSpot assay
[30] = Inhibition of PKA at 10 uM by HotSpot assay
[31] = biological target: RAC-alpha serine/threonine-protein kinase (Homo sapiens) (UniProt P31749); assay: Inhibition of AKT1 at 10 uM by HotSpot assay
[32] = biological target: DNA-dependent protein kinase catalytic subunit (Homo sapiens) (UniProt P78527); assay: Inhibition of DNA-PK at 10 uM by HotSpot assay
[33] = biological target: Mitogen-activated protein kinase 8 (Homo sapiens) (UniProt P45983); assay: Inhibition of JNK1 at 10 uM by HotSpot assay
[34] = biological target: Inhibitor of nuclear factor kappa-B kinase subunit beta (Homo sapiens) (UniProt O14920); assay: Inhibition of IKK-beta at 10 uM by HotSpot assay
[35] = biological target: Protein kinase C alpha type (Homo sapiens) (UniProt P17252); assay: Inhibition of PKCalpha at 10 uM by HotSpot assay
[36] = biological target: Macrophage-stimulating protein receptor (Homo sapiens) (UniProt Q04912); assay: Inhibition of RON at 10 uM by HotSpot assay
[37] = read-out: LC50 (the source's name)

Sequence of Dual specificity mitogen-activated protein kinase kinase 1 (Homo sapiens) (Q02750 whole entry): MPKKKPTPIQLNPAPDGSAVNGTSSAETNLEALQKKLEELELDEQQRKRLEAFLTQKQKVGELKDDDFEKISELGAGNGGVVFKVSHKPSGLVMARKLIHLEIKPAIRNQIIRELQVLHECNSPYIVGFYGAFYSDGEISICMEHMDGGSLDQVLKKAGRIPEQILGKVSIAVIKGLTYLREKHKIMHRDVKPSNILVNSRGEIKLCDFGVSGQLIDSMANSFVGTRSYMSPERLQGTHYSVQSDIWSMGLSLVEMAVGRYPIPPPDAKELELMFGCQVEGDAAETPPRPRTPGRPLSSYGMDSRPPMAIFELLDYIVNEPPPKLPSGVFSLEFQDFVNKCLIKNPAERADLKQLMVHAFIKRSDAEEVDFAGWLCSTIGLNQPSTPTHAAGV
Sequence of RAC-alpha serine/threonine-protein kinase (Homo sapiens) (P31749 whole entry): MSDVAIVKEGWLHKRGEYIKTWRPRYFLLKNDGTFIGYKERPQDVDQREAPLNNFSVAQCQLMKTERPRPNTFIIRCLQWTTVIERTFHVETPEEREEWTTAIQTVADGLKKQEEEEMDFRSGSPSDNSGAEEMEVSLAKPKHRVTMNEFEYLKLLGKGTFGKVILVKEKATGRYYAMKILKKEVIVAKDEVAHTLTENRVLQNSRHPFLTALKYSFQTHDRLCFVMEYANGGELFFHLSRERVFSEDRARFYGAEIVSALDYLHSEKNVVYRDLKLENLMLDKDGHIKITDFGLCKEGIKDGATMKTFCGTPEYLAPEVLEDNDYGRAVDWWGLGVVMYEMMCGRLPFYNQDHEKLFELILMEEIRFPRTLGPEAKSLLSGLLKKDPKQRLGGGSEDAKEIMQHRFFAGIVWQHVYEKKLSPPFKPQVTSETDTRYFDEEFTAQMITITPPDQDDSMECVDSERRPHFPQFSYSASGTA
Sequence of Tyrosine-protein kinase ABL1 (Homo sapiens) (P00519 whole entry): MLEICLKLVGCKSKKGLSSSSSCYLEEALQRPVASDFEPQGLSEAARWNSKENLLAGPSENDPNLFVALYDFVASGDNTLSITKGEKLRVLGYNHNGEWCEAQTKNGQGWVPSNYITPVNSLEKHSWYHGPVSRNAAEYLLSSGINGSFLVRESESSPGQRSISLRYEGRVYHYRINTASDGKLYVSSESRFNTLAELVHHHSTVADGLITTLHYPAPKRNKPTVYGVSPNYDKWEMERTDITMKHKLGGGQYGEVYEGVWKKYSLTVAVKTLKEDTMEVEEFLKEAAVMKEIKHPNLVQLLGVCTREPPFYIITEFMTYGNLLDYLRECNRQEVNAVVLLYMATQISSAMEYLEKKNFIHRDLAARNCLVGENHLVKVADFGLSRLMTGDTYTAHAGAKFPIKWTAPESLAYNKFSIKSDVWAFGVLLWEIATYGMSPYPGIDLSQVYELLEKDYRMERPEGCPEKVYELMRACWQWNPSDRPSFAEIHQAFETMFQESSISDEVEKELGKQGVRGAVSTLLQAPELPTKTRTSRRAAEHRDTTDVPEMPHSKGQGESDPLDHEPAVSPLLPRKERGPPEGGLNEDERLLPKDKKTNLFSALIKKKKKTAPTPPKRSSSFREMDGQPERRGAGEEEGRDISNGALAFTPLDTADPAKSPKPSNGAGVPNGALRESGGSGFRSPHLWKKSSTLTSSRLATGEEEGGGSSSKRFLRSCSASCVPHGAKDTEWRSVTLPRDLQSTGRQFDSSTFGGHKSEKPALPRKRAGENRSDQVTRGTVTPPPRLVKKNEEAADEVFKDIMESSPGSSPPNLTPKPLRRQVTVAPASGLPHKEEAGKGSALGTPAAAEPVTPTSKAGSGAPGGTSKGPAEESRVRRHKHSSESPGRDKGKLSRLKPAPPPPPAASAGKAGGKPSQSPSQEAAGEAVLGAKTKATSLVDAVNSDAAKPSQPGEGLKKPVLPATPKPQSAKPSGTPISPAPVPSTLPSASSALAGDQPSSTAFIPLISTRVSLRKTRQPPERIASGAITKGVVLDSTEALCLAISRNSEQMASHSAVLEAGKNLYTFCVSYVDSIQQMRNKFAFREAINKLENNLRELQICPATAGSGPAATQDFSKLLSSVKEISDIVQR
Sequence of Serine/threonine-protein kinase PLK1 (Homo sapiens) (P53350 whole entry): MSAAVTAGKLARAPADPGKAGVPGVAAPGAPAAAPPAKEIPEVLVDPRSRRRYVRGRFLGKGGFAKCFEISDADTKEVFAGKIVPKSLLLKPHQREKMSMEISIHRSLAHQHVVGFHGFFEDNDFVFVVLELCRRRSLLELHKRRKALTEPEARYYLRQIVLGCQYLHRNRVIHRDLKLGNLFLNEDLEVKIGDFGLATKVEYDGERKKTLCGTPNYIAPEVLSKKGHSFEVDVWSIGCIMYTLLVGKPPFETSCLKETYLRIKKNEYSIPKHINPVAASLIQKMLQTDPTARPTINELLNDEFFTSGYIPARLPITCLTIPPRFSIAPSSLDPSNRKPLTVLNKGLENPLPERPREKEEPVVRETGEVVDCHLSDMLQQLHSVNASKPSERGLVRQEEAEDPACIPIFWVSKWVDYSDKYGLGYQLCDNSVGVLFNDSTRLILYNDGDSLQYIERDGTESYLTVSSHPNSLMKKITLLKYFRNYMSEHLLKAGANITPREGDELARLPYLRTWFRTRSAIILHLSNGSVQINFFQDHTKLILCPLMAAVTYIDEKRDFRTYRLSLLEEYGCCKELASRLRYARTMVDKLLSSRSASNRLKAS
Sequence of Vascular endothelial growth factor receptor 2 (Homo sapiens) (P35968 whole entry): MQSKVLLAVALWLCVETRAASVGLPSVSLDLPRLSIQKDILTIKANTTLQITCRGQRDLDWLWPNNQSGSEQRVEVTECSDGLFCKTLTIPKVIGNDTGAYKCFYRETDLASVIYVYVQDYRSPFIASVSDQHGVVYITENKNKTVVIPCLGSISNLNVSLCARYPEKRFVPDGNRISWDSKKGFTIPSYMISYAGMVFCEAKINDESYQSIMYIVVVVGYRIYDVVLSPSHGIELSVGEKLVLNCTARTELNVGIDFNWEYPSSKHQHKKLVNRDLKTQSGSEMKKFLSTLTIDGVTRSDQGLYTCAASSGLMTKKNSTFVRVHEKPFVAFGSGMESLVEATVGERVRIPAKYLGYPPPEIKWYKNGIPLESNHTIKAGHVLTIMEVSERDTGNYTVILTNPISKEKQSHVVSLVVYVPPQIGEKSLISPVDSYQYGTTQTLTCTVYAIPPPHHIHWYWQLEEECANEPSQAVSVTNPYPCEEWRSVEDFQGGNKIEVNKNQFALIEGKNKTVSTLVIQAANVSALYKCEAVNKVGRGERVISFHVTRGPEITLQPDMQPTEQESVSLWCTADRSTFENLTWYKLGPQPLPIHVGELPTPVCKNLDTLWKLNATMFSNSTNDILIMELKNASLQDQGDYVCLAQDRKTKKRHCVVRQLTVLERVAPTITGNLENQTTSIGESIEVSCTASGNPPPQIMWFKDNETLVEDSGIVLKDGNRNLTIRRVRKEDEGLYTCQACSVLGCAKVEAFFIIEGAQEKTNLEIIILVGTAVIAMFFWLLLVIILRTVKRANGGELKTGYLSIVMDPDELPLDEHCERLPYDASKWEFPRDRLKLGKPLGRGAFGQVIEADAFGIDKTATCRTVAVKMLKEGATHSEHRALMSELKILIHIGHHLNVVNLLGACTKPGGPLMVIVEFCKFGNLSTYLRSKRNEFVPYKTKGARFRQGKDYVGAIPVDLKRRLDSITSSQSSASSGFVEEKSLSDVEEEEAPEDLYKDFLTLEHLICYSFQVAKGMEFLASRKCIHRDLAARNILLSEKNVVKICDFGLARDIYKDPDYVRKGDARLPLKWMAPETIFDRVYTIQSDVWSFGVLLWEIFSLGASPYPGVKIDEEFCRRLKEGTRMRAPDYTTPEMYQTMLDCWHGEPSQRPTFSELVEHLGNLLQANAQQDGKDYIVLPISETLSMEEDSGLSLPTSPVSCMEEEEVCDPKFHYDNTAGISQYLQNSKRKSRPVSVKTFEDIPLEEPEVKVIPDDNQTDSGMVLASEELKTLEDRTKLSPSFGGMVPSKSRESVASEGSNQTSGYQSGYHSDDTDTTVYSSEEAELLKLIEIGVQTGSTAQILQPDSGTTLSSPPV
Sequence of Calcium/calmodulin-dependent protein kinase type II subunit beta (Homo sapiens) (Q13554 whole entry): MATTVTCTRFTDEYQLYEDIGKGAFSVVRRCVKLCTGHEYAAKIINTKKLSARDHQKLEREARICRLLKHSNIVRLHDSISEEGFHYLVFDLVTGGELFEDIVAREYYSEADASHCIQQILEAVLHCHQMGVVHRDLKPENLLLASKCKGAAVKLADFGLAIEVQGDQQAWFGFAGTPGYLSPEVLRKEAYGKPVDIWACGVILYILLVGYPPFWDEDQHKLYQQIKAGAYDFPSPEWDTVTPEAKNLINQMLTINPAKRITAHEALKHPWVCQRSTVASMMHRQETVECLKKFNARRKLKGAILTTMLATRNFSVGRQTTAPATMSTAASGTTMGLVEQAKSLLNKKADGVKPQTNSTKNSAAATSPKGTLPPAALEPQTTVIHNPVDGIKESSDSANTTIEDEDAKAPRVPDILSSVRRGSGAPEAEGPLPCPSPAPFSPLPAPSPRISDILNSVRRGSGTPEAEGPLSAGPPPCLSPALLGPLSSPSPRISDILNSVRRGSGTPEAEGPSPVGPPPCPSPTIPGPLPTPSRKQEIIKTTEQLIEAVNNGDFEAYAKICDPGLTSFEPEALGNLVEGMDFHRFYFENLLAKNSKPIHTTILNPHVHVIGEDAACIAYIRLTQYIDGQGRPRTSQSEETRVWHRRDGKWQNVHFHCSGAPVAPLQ
Sequence of Mitogen-activated protein kinase 8 (Homo sapiens) (P45983 whole entry): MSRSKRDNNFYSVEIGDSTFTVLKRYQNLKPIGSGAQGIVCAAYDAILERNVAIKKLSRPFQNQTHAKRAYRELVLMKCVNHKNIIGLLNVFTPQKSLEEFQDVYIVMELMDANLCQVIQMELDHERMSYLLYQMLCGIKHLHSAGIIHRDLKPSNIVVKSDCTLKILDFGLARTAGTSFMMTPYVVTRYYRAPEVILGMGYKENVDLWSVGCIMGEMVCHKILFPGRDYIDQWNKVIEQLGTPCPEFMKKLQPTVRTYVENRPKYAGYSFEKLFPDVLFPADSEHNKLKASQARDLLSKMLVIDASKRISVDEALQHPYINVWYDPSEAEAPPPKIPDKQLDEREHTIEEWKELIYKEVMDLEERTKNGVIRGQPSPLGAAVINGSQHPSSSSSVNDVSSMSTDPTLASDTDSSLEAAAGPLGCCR

Compound `CC(=O)c1ccccc1-c1ccc(-c2ccnc(NC(=O)Nc3cc(N4CCOCC4)cc(C(F)(F)F)c3)n2)cn1` has a growth at 0.001 µM (HOP-92 [1]) of 88%, a growth at 1 µM (HOP-92 [2]) of -2% and a growth at 0.01 µM (NCI-H226 [3]) of 108%. The growth at 0.1 µM (MCF7 [4]) was 100%, the growth at 0.1 µM (HCC 2998 [5]) was 117% and the TGI (SK-MEL-28 [6]) was > 100 µM. For the same compound, the CC50 (SK-MEL-28 [6]; [37]) was > 100 µM, the growth at 10 µM (SR [7]) was 107% and the growth at 10 µM (CCRF-CEM) was 97%. For the same compound, the GI50 (MCF7 [8]) was > 100 µM, the TGI (MCF7 [8]) was > 100 µM and the CC50 (MCF7 [8]; [37]) was > 100 µM. For the same compound, the growth at 0.001 µM [9] was 101%, the growth at 0.01 µM [10] was 104% and the growth at 0.01 µM (SR [11]) was 89%. It also gave a growth at 0.01 µM (MCF7 [12]) of 101%, a growth at 0.01 µM (SK-MEL-28 [13]) of 107% and a growth at 1 µM (SR [14]) of 78%. The GI50 (HCC 2998 [15]) was > 100 µM, the TGI (HCC 2998 [15]) was > 100 µM and the CC50 (HCC 2998 [15]; [37]) was > 100 µM. The growth at 0.001 µM (SK-MEL-28 [16]) was 100%, the growth at 0.001 µM (NCI-H226 [17]) was 105% and the growth at 0.001 µM (MCF7 [18]) was 94%.

With `CC(=O)Nc1cccc(-c2ccc(-c3ccnc(NC(=O)Nc4cc(C(F)(F)F)cc(C(F)(F)F)c4)n3)cn2)c1.Cl` the inhibition [19] was 50%, the inhibition [20] was 70% and the inhibition [21] was < 50%. The inhibition [22] was 50%, the inhibition [23] was < 50% and the inhibition [24] was < 50%. For the same compound, the inhibition [25] was < 50%, the inhibition [26] was < 50% and the inhibition [27] was < 50%. The inhibition [28] was < 50%, the inhibition [29] was < 50% and the inhibition [30] was < 50%. The inhibition [31] was < 50%, the inhibition [32] was < 50% and the inhibition [33] was < 50%. The inhibition [34] was < 50%, the inhibition [35] was < 50% and the inhibition [36] was < 50%.
